eIF4H inh: inhibitors of RNA binding by human eIF4H | Q15056 | eIF4H fluorescence polarization binding assay | inhibition, % at 35 µM | hit rate 0.94% among 290,000 | AID 2012;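 note: calls also rest on retests at 20 µM and on dose response follow-up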
NS3 helicase inh: HCV NS3 helicase inhibition | NS3 helicase DNA unwinding, Cy5 molecular beacon fluorescence | inhibition, % at 10.9 µM | hit rate 0.56% among 290,000;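 active = inhibition above the mean of all tested compounds plus 3 SD, set per campaign, cut at about 35% in these data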
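Compound dosing – single dose, 10.9 µM nominal final, DMSO 0.8% final · System – NS3 helicase fragment of HCV · Buffer or medium – MOPS pH 6.5, MgCl2, DTT, Tween20, BSA · Signal – Cy5 beacon fluorescence read at start and 1 h · Also added – annealed dual-labelled DNA beacon duplex, ATP-started · Schedule – 1 h at 25 °C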
PABP FP inh: blocks human PABP binding to poly(A) RNA. P11940. fluorescence polarization. inhibition, % at 35 µM. hit rate 1% among 290,000. AID 2014;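 note: calls also rest on retests at 20 µM and on dose response follow-up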
ZTA DNA inh: blocks Epstein-Barr virus ZTA, an EBNA-1 counter-screen; P03206; ZTA-DNA binding, fluorescence polarization; inhibition, % at 11 µM; hit rate 0.15% among 320,000; AID 2234; in the data active = inhibition above about 33%
Target sequence (P03206 whole entry, looked up): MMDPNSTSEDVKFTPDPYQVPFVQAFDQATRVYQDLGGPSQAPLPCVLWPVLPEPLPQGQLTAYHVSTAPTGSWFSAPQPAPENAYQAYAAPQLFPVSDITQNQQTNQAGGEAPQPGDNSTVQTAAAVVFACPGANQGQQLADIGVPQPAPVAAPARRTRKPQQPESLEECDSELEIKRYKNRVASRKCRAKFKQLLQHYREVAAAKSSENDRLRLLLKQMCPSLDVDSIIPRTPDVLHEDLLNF
PABP1 MLLE inh: blocks PAM2 peptide binding to the PABP1 MLLE domain. P11940. GST-MLLE / FITC-PAM2 fluorescence polarization. inhibition, % at 20 µM. hit rate 0.36% among 360,000; in the data active = inhibition above about 35%, passing the limit was not always enough
EBNA-1 inhibitor: blocks EBNA-1 binding to DNA; hit rate 0.34% among 300,000; inhibition, % at 14.8 µM; EBNA-1 DNA binding, fluorescence polarization; in the data active = inhibition above about 28%
Hits are given with their value. Most compounds without a hit are left out; they make up all but 2.1% or so of the library. Unless noted, the rule behind the calls is not given here.

For O=C1[C@H]2[C@@H](c3ccc(C(F)(F)F)cc3)N[C@]3(CCCN(Cc4ccccc4)C3=O)[C@H]2C(=O)N1Cc1ccccc1 the results were PABP1 MLLE inh inactive.
O=C(NC(=S)Nc1cccnc1)c1cc2ccccc2o1 was read as eIF4H inh inactive, NS3 helicase inh inactive, PABP FP inh inactive, ZTA DNA inh inactive, PABP1 MLLE inh 41 and EBNA-1 inhibitor inactive.
Screening C=CCCCN(Cc1ccccc1)S(=O)(=O)c1ccccc1Br returned eIF4H inh inactive, PABP FP inh inactive, ZTA DNA inh inactive, PABP1 MLLE inh inactive and EBNA-1 inhibitor inactive.
For O=[N+]([O-])c1c(NCc2ccco2)ccc2nonc12 the results were eIF4H inh 123, NS3 helicase inh inactive, PABP FP inh 81, ZTA DNA inh inactive, PABP1 MLLE inh inactive and EBNA-1 inhibitor inactive.
`COc1ccccc1NC(=O)c1ccc(S(=O)(=O)N(C)c2ccccc2OC)cc1` gave PABP1 MLLE inh inactive.
O=C1NC2=C(C(=O)CCC2)C(c2ccccc2[N+](=O)[O-])N1 (stereo not given) was read as eIF4H inh 107, NS3 helicase inh inactive, PABP FP inh 98, ZTA DNA inh inactive, PABP1 MLLE inh 41 and EBNA-1 inhibitor inactive.
For CC1Oc2ccccc2N(CC(=O)NC2CC2)C1=O (stereo not given) the results were eIF4H inh inactive, NS3 helicase inh inactive, PABP FP inh inactive, ZTA DNA inh inactive, PABP1 MLLE inh inactive and EBNA-1 inhibitor inactive.
O=C(O)CCC(=O)Nc1ccccc1N1CCOCC1 was read as eIF4H inh 14, NS3 helicase inh inactive, PABP FP inh 55, ZTA DNA inh inactive, PABP1 MLLE inh inactive and EBNA-1 inhibitor inactive.
For CC(=O)Nc1ccc(SC[C@H](Cc2ccccc2)N2CCN(CCc3ccccc3)CCC2=O)cc1 the results were eIF4H inh inactive, PABP FP inh inactive, ZTA DNA inh inactive, PABP1 MLLE inh inactive and EBNA-1 inhibitor inactive.
For COc1cc2ccccc2cc1C(=O)NC(=S)Nc1cccc(C(=O)O)c1 the results were eIF4H inh inactive, NS3 helicase inh inactive, PABP FP inh inactive, ZTA DNA inh inactive, PABP1 MLLE inh 40.0 and EBNA-1 inhibitor inactive.
Screening Cc1ccc(NC(=O)OCCN2CCN(Cc3ccccc3)CCC2=O)cc1C returned eIF4H inh inactive, NS3 helicase inh inactive, PABP FP inh inactive, ZTA DNA inh inactive, PABP1 MLLE inh inactive and EBNA-1 inhibitor inactive.
For COc1cccc(/C=C2\SC(=S)N(CCCC(=O)Nc3cc(C)on3)C2=O)c1 the results were eIF4H inh inconclusive, NS3 helicase inh inactive, PABP FP inh 18, ZTA DNA inh inactive, PABP1 MLLE inh inactive and EBNA-1 inhibitor inactive.
C#CCN(C[C@H]1[C@H](OC(=O)NCc2ccccc2F)[C@H](OC(=O)NCc2ccccc2F)C[C@H]2C(=O)N(c3ccccc3)C(=O)[C@@H]12)S(=O)(=O)c1ccc(C)cc1 was read as PABP1 MLLE inh inactive.
Screening CCn1c(C)nc2cc(S(=O)(=O)Nc3ccc(C)cc3)ccc21 returned eIF4H inh inactive, NS3 helicase inh inactive, PABP FP inh 51, ZTA DNA inh inactive, PABP1 MLLE inh inactive and EBNA-1 inhibitor inactive.
Cc1ccc2nc(-c3cccnc3)c(NC3CCCCC3)n2c1 was read as eIF4H inh inactive, NS3 helicase inh inactive, PABP FP inh inactive, ZTA DNA inh inactive, PABP1 MLLE inh 46 and EBNA-1 inhibitor inactive.
`CC(=O)c1ccc(NC(=O)CSc2ccsc2[N+](=O)[O-])cc1` gave eIF4H inh inactive, NS3 helicase inh inactive, PABP FP inh active and PABP1 MLLE inh inactive.
Screening Cc1ccc(S(=O)(=O)NC(=S)NC2CCCCC2)cc1 returned eIF4H inh inactive, NS3 helicase inh inactive, PABP FP inh inactive, ZTA DNA inh inactive, PABP1 MLLE inh 47 and EBNA-1 inhibitor inactive.
For O=C(Nc1ccc2c(c1)nc1n2CCN(C2CCCCC2)C1)c1ccco1 the results were eIF4H inh 94, NS3 helicase inh inactive, PABP FP inh inactive and PABP1 MLLE inh inactive.
Screening Cn1cc(/C=N\O)nc2c(=O)n(-c3ccccc3)c(=O)nc1-2 returned eIF4H inh inactive, NS3 helicase inh inactive, PABP FP inh inactive, ZTA DNA inh inactive, PABP1 MLLE inh 37 and EBNA-1 inhibitor inactive.
Screening O=C(N/N=C/c1ccncc1)c1cc2ccccc2cc1O returned eIF4H inh inactive, NS3 helicase inh inactive, PABP FP inh inactive and PABP1 MLLE inh inactive.
CCCc1c(C)[nH]c2ccc(C(=O)O)cc2c1=S was read as eIF4H inh 56, NS3 helicase inh inactive, PABP FP inh 55 and PABP1 MLLE inh inactive.
Screening CC(C)(C)C1CCC(C(=O)Nc2ccc(N3CCOCC3)cc2N2CCOCC2)CC1 (stereo not given) returned ZTA DNA inh inactive and PABP1 MLLE inh inactive.
Screening O=S(=O)(NCCOC12CC3CC(CC(C3)C1)C2)c1cccc2nsnc12 returned eIF4H inh inactive, NS3 helicase inh inactive, PABP FP inh inactive, ZTA DNA inh inactive, PABP1 MLLE inh inactive and EBNA-1 inhibitor inactive.
`COc1ccc(OC)c2c1C(=O)C(Cl)=C(Cl)C2=O` gave eIF4H inh inactive, NS3 helicase inh inactive, PABP FP inh inactive, ZTA DNA inh inactive, PABP1 MLLE inh 58 and EBNA-1 inhibitor inactive.
Screening O=C(CN1CCN(Cc2ccccc2)CC1)NNC(=O)c1ccc(Cl)cc1 returned ZTA DNA inh inactive, PABP1 MLLE inh inactive and EBNA-1 inhibitor inactive.
O=C(NCc1ccc2c(c1)OCO2)c1nc(Cn2ccc([N+](=O)[O-])n2)no1 was read as eIF4H inh inactive, NS3 helicase inh inactive, PABP FP inh inactive, ZTA DNA inh inactive, PABP1 MLLE inh inactive and EBNA-1 inhibitor inactive.
For CCCOc1ccc(C(=O)NNC(=S)NC(=O)c2cc(-c3ccc(Cl)cc3)nc3ccccc23)cc1 the results were eIF4H inh inactive, NS3 helicase inh inactive, PABP FP inh inactive, ZTA DNA inh inactive, PABP1 MLLE inh 39 and EBNA-1 inhibitor inactive.
For O=C1CC(Sc2ncccn2)C(=O)N1c1ccccc1C(F)(F)F (stereo not given) the results were eIF4H inh inactive, NS3 helicase inh inactive, PABP FP inh inactive, ZTA DNA inh inactive, PABP1 MLLE inh inactive and EBNA-1 inhibitor inactive.
For Nc1nc(-c2ccccn2)nc(N)c1Cc1ccc(Cl)cc1Cl the results were eIF4H inh 70, NS3 helicase inh inactive, PABP FP inh inactive, ZTA DNA inh inactive, PABP1 MLLE inh inactive and EBNA-1 inhibitor inactive.
CC(=O)NC(CSc1cc(C)nc2ccc(Br)cc12)C(=O)O (stereo not given) was read as eIF4H inh inactive, NS3 helicase inh inactive, PABP FP inh inactive, ZTA DNA inh inactive, PABP1 MLLE inh inactive and EBNA-1 inhibitor inactive.
`Cc1ccc(CNC(=O)CSc2nccn(-c3ccc(C)c(F)c3)c2=O)cc1` gave ZTA DNA inh inactive, PABP1 MLLE inh 41 and EBNA-1 inhibitor inactive.
Screening O=C1OC(c2ccc(F)cc2)=C/C1=C\c1ccc(O)cc1 returned eIF4H inh inactive, NS3 helicase inh inactive, PABP FP inh inactive, ZTA DNA inh inactive, PABP1 MLLE inh inactive and EBNA-1 inhibitor inactive.

Source: PubChem (several laboratories)
